Measurements from the RNAGym collection of RNA variant scans (doi:10.1126/science.aae0568).
Variants at the floor of the assay were thinned out.

B1: tRNA (parent)
chain: GUUCCGUUGGCGUAAUGGUAACGCGUCUCCCUCCUAAGGAGAAGACUGCGGGUUCGAGUCCCGUACGGAACG

Variants of: B1
Assay: yeast fitness relative to wild type (ratio to wild type); higher = fitter; tRNA-Arg(CCU), competitive growth, 37 C, YPD
In short: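 Amplicons of the tRNA-Arg(CCU) gene were sequenced, 100-nucleotide paired-end, from the start population and from each end population of a pooled yeast competition. The competition, in six parallel replicates, lasted 24 hours in YPD at 37°C. Fitness relative to wild type was calculated from changes in genotype frequencies. Genotypes had to have ≥ 100 starting reads, and estimates < 0.5 were set to 0.5.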

Row | Variant | yeast fitness
1 | C11G U32G C33U A37U | ≤ 0.5
2 | C11G C46G A57U | 0.624
3 | C11G A21U C24U U64A A65G G67U | 0.573
4 | C11G A43U G67C | 0.505
5 | C11G A21G G51C | 0.872
6 | C11G A14U G17A A36G G41A C55G C61A | ≤ 0.5
7 | C11G G44C C66A | 0.614
8 | C11U A14C | 0.745
9 | C11U A14G | 0.865
10 | C11G C29U C66A | ≤ 0.5
11 | C11G C29A C61U | 0.504
12 | C11G G50A | 0.716
13 | C11G G50C | 0.597
14 | C11G C30A C31G G50A | ≤ 0.5
15 | C11G A14U C24A C61A | ≤ 0.5
16 | C11G U13A U16G U26A A65G | ≤ 0.5
17 | C11G U26A U53A | ≤ 0.5
18 | C11G U47A C61G | ≤ 0.5
19 | C11G C29U A69U | 0.543
20 | C11G C24G A57G | ≤ 0.5
21 | C11G G18C U26C C31G C46U C60G C61G A65C | 0.61
22 | C11G U19G | 0.577
23 | C11G C46U A65C | 0.561
24 | C11G C31A A42G A43G G68C | ≤ 0.5

Row | Variant | yeast fitness
25 | C11G U19A A21G C27U G39C | ≤ 0.5
26 | C11G G18U C22U G39C C49G A57U A69U | ≤ 0.5
27 | C11G C49U C62U | 0.535
28 | C11G A36C G38U G56A | ≤ 0.5
29 | C11G C27U C60A | 0.535
30 | C11G G12C A40G U47C G50C | 0.897
31 | C11G A14G A15U G23C G68C | ≤ 0.5
32 | C11G U19G A45C | ≤ 0.5
33 | C11G A14C A42U G51C C60U | ≤ 0.5
34 | C11G C31A G39A | ≤ 0.5
35 | C11G C34U G41A | 0.544
36 | C11G A15C C30U U53A C61G | ≤ 0.5
37 | C11G G12A C31G | ≤ 0.5
38 | C11G U28A G68A | ≤ 0.5
39 | C11G G52C U54C A57U | ≤ 0.5
40 | C11G C27G U28G | 0.626
41 | C11G A21U U47A G63C | ≤ 0.5
42 | C11G A37G G38A A45U A70G | ≤ 0.5
43 | C11G A15C G18A C30G U47G G67A | 0.656
44 | C11G C60G | 0.713
45 | C11G C30U G67C | ≤ 0.5
46 | C11G A36C | ≤ 0.5
47 | C11G A15G C33G A37G U54A | ≤ 0.5
48 | C11G A42G U54C A57C | ≤ 0.5

Row | Variant | yeast fitness
49 | C11G C33G | ≤ 0.5
50 | C11G G12C U54A C60A A69C | 0.557
51 | C11G A36C C49A | ≤ 0.5
52 | C11G A42C U47A G63C A69C | ≤ 0.5
53 | C11G A42G | 0.649
54 | C11G A42U | 0.608
55 | C11G A42C | 0.636
56 | C11G C29U C61A | ≤ 0.5
57 | C11G U28C C60A G67A | 0.567
58 | C11G A15U A36U | ≤ 0.5
59 | C11G C24G G67C | 0.566
60 | C11G C29G C49U G63A | ≤ 0.5
61 | C11G U13G C33G G41A G63A A69C | ≤ 0.5
62 | C11G A15U C24G A40G | ≤ 0.5
63 | C11G C29U A36C A42G | 0.718
64 | C11G G23C A36G A37G | 0.774
65 | C11G U16G G38C G68A | ≤ 0.5
66 | C11G U16A U26A C34U C55G | ≤ 0.5
67 | C11G A45U U64C | ≤ 0.5
68 | C11G C29A U35C A43C | ≤ 0.5
69 | C11G G17C U35C C49U C66U | ≤ 0.5
70 | C11G A15G U26A U32A G38A A40C G52A | ≤ 0.5
71 | C11G A36C A57C C66G | ≤ 0.5
72 | C11G A15G U26G G44A | ≤ 0.5

Row | Variant | yeast fitness
73 | C11G U47A G68C | ≤ 0.5
74 | C11G U26C | 0.569
75 | C11G C55G A57C C66U | ≤ 0.5
76 | C11G C29G U32G G38A U53C | ≤ 0.5
77 | C11G G23A C34G | ≤ 0.5
78 | C11G U16A G23C C30U C34U G67U | 0.537
79 | C11G A45G C49U C55A A70U | ≤ 0.5
80 | C11G A14U G48C | 0.58
81 | C11G A45C | 0.59
82 | C11G A45U | 0.666
83 | C11G G25A A37U | 0.573
84 | C11G G25A A36U | 0.615
85 | C11G A15U A21G G38C | 0.604
86 | C11G C31U C46G G63A | ≤ 0.5
87 | C11G C49A A57U U64A G67U | ≤ 0.5
88 | C11G C27U A43C A65U | ≤ 0.5
89 | C11G U13G C30U U32A A37G A40U A57U | ≤ 0.5
90 | C11G A42G A45U U64C A70C | 0.527
91 | C11G C29U C34U C62A U64C C66U | ≤ 0.5
92 | C11G A14G G41A | ≤ 0.5
93 | C11G G18C C49A A70C | ≤ 0.5
94 | C11G C27A A57C C62U | ≤ 0.5
95 | C11G C24A C66G | ≤ 0.5
96 | C11G C29A U54A A57U | ≤ 0.5

Row | Variant | yeast fitness
97 | C11G U32A C46U | 0.598
98 | C11G G17C A40G | ≤ 0.5
99 | C11G A20U C30G C66U | ≤ 0.5
100 | C11G C29U C46G | ≤ 0.5
101 | C11G C31G C55G C60A | ≤ 0.5
102 | C11G U26A C30U G48A U54A C55G A65U | 0.664
103 | C11G G18C U26C C31G C46U C55U | ≤ 0.5
104 | C11G A14G A20U C27G C29U C62U | ≤ 0.5
105 | C11G A21G A40G G58A C62G | ≤ 0.5
106 | C11G C31A C55U | ≤ 0.5
107 | C11G C31G | 0.555
108 | C11G C31A | 0.508
109 | C11G C34U U35A C55U | 0.59
110 | C11G C33G A37U A45U | 0.64
111 | C11G U16C C24U U28C | ≤ 0.5
112 | C11G G12A C31G A69C | ≤ 0.5
113 | C11G A21G A40G | ≤ 0.5
114 | C11G A65C C66G | ≤ 0.5
115 | C11G C24U U28C | ≤ 0.5
116 | C11G A14U A36U G38C | 0.553
117 | C11G A14C A15C A40C A70C | ≤ 0.5
118 | C11G G12C G23C A40G | ≤ 0.5
119 | C11G A14C C55G A57U G67A | ≤ 0.5
120 | C11G A20U C29A C30U C46G | ≤ 0.5

Row | Variant | yeast fitness
121 | C11G G25A U32C G50A G51U U59A U64A | 0.628
122 | C11G A14G G39C C55U | ≤ 0.5
123 | C11G U19C A45U | ≤ 0.5
124 | C11G C22U G68C | 0.732
125 | C11G C30G C31G U32A C55G G67A | 0.696
126 | C11G C33G A69U | ≤ 0.5
127 | C11G G25A C62U | ≤ 0.5
128 | C11G U59A | 0.641
129 | C11G G48C G51C U53C A57U C66U | ≤ 0.5
130 | C11G A15U C24G A40G C62U | ≤ 0.5
131 | C11U A14C A15G U26A C34A G63A | ≤ 0.5
132 | C11G U16A C30A A69U | ≤ 0.5
133 | C11U A14G A37C | 0.737
134 | C11G A15U C24G A40G C62U A70C | 0.614
135 | C11G A40U C62A | ≤ 0.5
136 | C11G C31G A42U A65C | 0.602
137 | C11G C27A A36G G38A A65C | ≤ 0.5
138 | C11G A36C C46U | ≤ 0.5
139 | C11G U16A C60A | ≤ 0.5
140 | C11G G39C C61U | ≤ 0.5
141 | C11G U28C G39A C60A G67A | ≤ 0.5
142 | C11G U16A C24U | ≤ 0.5
143 | C11G A40U A45U A69U | ≤ 0.5
144 | C11G C29G C55A U64C | ≤ 0.5

Row | Variant | yeast fitness
145 | C11G A15U C24G A40G G51A C60U G67A | ≤ 0.5
146 | C11G A36C G56A A70U | ≤ 0.5
147 | C11G C29G U35C A45U | ≤ 0.5
148 | C11G C49U C62U A70U | ≤ 0.5
149 | C11G C49A | 0.522
150 | C11G C49U | 0.631
151 | C11G A14C C24G A36C G68A | 0.584
152 | C11G C29U C34U | 0.506
153 | C11G C27G G67A | ≤ 0.5
154 | C11G A36C G56A | 0.533
155 | C11G C30U A37U | ≤ 0.5
156 | C11G C27A C31A | ≤ 0.5
157 | C11G C30G C33A C66U | ≤ 0.5
158 | C11G C27A C34G | ≤ 0.5
159 | C11G C24U C34A A37C C55G | 0.526
160 | C11G C24U A42C A65C | ≤ 0.5
161 | C11G C24U U28C C66G | ≤ 0.5
162 | C11G A40C C46U C60A | ≤ 0.5
163 | C11G A14U C34A | 0.528
164 | C11G U16C A21U | ≤ 0.5
165 | C11G A21G C34G A40C | ≤ 0.5
166 | C11G A36C C46G C60G | 0.68
167 | C11G U16C A21U C30G G50C | ≤ 0.5
